Measurements taken from ChEMBL document CHEMBL6127135, “Generation of BT-Amide, a Bone-Targeted Pyk2 Inhibitor, Effective via Oral Administration, for the Prevention of Glucocorticoid-Induced Bone Loss” (J Med Chem, 2024).
pIC50: −log10 of the molar value. Active and inactive are the calls of the source. The calls are words filed in the database; no cut-off is given here.

How the values were obtained:
[1] = test system: Mus musculus; experiment: In vivo inhibition of Glucocorticoid-induced bone loss in C57BL/6 mouse assessed as prevention of bone loss by measuring increase in bone mineral density at 10 mg/kg/day, po treatment initiated 3 days prior to glucocorticoid challenge measured after 2 weeks; type: functional, organism-based; conditions: time 17.0 day
Method in brief: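 Female C57BL/6 mice, 4 months old, randomized; oral gavage 10 mg/kg 5 times per week, starting 3 days before subcutaneous slow-release pellet (placebo or prednisolone 2.1 mg/kg/d). Total-body BMD (head and tail excluded) by DEXA after 2 weeks; analysis blinded. Two-way ANOVA with Tukey post hoc, N = 9–10.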

[2] = Toxicity in Glucocorticoid-induced C57BL/6 mouse bone loss model assessed as adverse effect by measuring mouse with skin lesions at 10 mg/kg/day, po treatment initiated 3 days prior to glucocorticoid challenge measured after 2 weeks; type: organism-based; conditions: in vivo, 408 h, time 17 day
Method in brief: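 Female C57BL/6 mice, 4 months old; oral gavage 10 mg/kg 5 times per week from 3 days before placebo or prednisolone (2.1 mg/kg/d) pellet implantation. Mice scored for development of skin lesions during the study.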

[3] = biological target: Protein-tyrosine kinase 2-beta (Homo sapiens, UniProt Q14289); experiment: Inhibition of Pyk2 kinase (unknown origin) by bioluminescent ADP-Glo kinase assay
Sequence of Protein-tyrosine kinase 2-beta (Q14289 whole entry): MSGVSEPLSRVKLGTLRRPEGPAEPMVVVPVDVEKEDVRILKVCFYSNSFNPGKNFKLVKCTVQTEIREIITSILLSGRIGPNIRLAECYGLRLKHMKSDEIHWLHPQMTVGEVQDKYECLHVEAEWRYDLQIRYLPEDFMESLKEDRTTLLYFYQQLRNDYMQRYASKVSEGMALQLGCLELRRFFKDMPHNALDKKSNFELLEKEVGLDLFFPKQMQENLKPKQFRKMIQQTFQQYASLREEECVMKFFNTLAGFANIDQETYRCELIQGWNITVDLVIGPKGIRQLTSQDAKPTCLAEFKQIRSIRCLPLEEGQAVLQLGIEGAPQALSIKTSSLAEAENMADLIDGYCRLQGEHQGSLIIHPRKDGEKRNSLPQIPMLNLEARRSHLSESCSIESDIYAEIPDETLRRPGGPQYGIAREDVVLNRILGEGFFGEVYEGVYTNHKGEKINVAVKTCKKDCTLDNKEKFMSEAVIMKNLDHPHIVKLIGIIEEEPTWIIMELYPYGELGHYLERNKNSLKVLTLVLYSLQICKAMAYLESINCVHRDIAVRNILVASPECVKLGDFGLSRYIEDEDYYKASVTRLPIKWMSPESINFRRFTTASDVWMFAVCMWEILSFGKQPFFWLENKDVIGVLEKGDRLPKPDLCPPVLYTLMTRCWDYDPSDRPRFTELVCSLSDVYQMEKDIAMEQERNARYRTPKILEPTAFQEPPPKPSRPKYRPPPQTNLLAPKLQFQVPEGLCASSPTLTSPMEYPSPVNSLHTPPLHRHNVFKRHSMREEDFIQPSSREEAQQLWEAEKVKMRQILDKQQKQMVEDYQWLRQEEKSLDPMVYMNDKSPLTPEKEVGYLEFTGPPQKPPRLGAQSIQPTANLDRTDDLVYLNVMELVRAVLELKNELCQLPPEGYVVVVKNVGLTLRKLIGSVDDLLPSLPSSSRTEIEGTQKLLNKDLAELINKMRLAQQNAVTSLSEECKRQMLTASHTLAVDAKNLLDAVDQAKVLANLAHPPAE
Method in brief: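 ADP-Glo luminescent read-out of ADP formation, run per kit instructions; inhibitors tested as 8-point half-log dilution series, 1 uM down to 0.316 nM. IC50 obtained by fitting dose–response curves with an [inhibitor] vs normalized response model; each compound tested at least 3 times.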

[4] = Toxicity in Glucocorticoid-induced C57BL/6 mouse bone loss model assessed as circulating organ toxicity in serum by measuring alkaline phosphatase at 10 mg/kg/day, po treatment initiated 3 days prior to glucocorticoid challenge measured after 2 weeks; type: organism-based; conditions: in vivo, 408 h, time 17 day
Method in brief: (§1)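 Same mouse regimen: 4-month-old female C57BL/6, gavage 10 mg/kg 5×/week, prednisolone 2.1 mg/kg/d or placebo pellets. At study end, blood collected after isoflurane sedation and euthanasia. 14-parameter Comprehensive Diagnostic Profile analyser panel on plasma. Untreated and vehicle mice served as controls. N = 9–10, mean ± SD.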

[5] = Toxicity in Glucocorticoid-induced C57BL/6 mouse bone loss model assessed as circulating organ toxicity in serum by measuring blood urea nitrogen at 10 mg/kg/day, po treatment initiated 3 days prior to glucocorticoid challenge measured after 2 weeks; type: organism-based; conditions: in vivo, 408 h, time 17 day; method in brief: as §1
[6] = Toxicity in Glucocorticoid-induced C57BL/6 mouse bone loss model assessed as circulating organ toxicity in serum by measuring sodium at 10 mg/kg/day, po treatment initiated 3 days prior to glucocorticoid challenge measured after 2 weeks; type: organism-based; conditions: in vivo, 408 h, time 17 day; method in brief: as §1
[7] = Toxicity in Glucocorticoid-induced C57BL/6 mouse bone loss model assessed as circulating organ toxicity in serum by measuring calcium at 10 mg/kg/day, po treatment initiated 3 days prior to glucocorticoid challenge measured after 2 weeks; type: organism-based; conditions: in vivo, 408 h, time 17 day; method in brief: as §1
[8] = Toxicity in Glucocorticoid-induced C57BL/6 mouse bone loss model assessed as circulating organ toxicity in serum by measuring total bilirubin at 10 mg/kg/day, po treatment initiated 3 days prior to glucocorticoid challenge measured after 2 weeks; type: organism-based; conditions: in vivo, 408 h, time 17 day; method in brief: as §1
[9] = Toxicity in Glucocorticoid-induced C57BL/6 mouse bone loss model assessed as circulating organ toxicity in serum by measuring Total protein at 10 mg/kg/day, po treatment initiated 3 days prior to glucocorticoid challenge measured after 2 weeks; type: organism-based; conditions: in vivo, 408 h, time 17 day; method in brief: as §1
[10] = Toxicity in Glucocorticoid-induced C57BL/6 mouse bone loss model assessed as circulating organ toxicity in serum by measuring amylase at 10 mg/kg/day, po treatment initiated 3 days prior to glucocorticoid challenge measured after 2 weeks; type: organism-based; conditions: in vivo, 408 h, time 17 day; method in brief: as §1
[11] = Toxicity in Glucocorticoid-induced C57BL/6 mouse bone loss model assessed as circulating organ toxicity in serum by measuring glucose at 10 mg/kg/day, po treatment initiated 3 days prior to glucocorticoid challenge measured after 2 weeks; type: organism-based; conditions: in vivo, 408 h, time 17 day; method in brief: as §1
[12] = Toxicity in Glucocorticoid-induced C57BL/6 mouse bone loss model assessed as circulating organ toxicity in serum by measuring potassium at 10 mg/kg/day, po treatment initiated 3 days prior to glucocorticoid challenge measured after 2 weeks; type: organism-based; conditions: in vivo, 408 h, time 17 day; method in brief: as §1
[13] = Toxicity in Glucocorticoid-induced C57BL/6 mouse bone loss model assessed as circulating organ toxicity in serum by measuring […] at 10 mg/kg/day, po treatment initiated 3 days prior to glucocorticoid challenge measured after 2 weeks; type: organism-based; conditions: in vivo, 408 h, time 17 day; method in brief: as §1
[14] = Toxicity in Glucocorticoid-induced C57BL/6 mouse bone loss model assessed as adverse effect at 10 mg/kg/day, po treatment initiated 3 days prior to glucocorticoid challenge measured after 2 weeks; type: organism-based; conditions: in vivo, 408 h, time 17 day
[15] = Toxicity in Glucocorticoid-induced C57BL/6 mouse bone loss model assessed as circulating organ toxicity in serum by measuring phosphorus at 10 mg/kg/day, po treatment initiated 3 days prior to glucocorticoid challenge measured after 2 weeks; type: organism-based; conditions: in vivo, 408 h, time 17 day; method in brief: as §1
[16] = Toxicity in Glucocorticoid-induced C57BL/6 mouse bone loss model assessed as circulating organ toxicity in serum by measuring creatinine at 10 mg/kg/day, po treatment initiated 3 days prior to glucocorticoid challenge measured after 2 weeks; type: organism-based; conditions: in vivo, 408 h, time 17 day; method in brief: as §1
[17] = Toxicity in Glucocorticoid-induced C57BL/6 mouse bone loss model assessed as circulating organ toxicity in serum by measuring Albumin at 10 mg/kg/day, po treatment initiated 3 days prior to glucocorticoid challenge measured after 2 weeks; type: organism-based; conditions: in vivo, 408 h, time 17 day; method in brief: as §1

## CNC(=O)c1ccccc1Nc1nc(Nc2ccc(OC(=O)CCCCC(=O)NCCCC(O)(P(=O)(O)O)P(=O)(O)O)cc2OC)ncc1Cl
[1]
  Activity: inactive
[2]
  Activity: Non-Toxic

## CNC(=O)c1ccccc1Nc1nc(Nc2ccc(N3CCOCC3)cc2OC)ncc1Cl
[1]
  Activity: Active
[3]
  pIC50: 7.77
[2]
  Activity: 15%

## CNC(=O)c1ccccc1Nc1nc(Nc2ccc(NC(=O)CCCCC(=O)NCCCC(O)(P(=O)(O)O)P(=O)(O)O)cc2OC)ncc1Cl
[1]
  Activity: Active
[4]
  Activity: Non-Toxic
[5]
  Activity: Non-Toxic
[3]
  pIC50: 7.35
[6]
  Activity: Non-Toxic
[7]
  Activity: Non-Toxic
[8]
  Activity: Non-Toxic
[9]
  Activity: Non-Toxic
[10]
  Activity: Non-Toxic
[11]
  Activity: Non-Toxic
[12]
  Activity: Non-Toxic
[13]
  Activity: Non-Toxic
[14]
  Activity: Non-Toxic
[15]
  Activity: Non-Toxic
[16]
  Activity: Non-Toxic
[17]
  Activity: Non-Toxic

## CNC(=O)c1ccccc1Nc1nc(Nc2ccc(N)cc2OC)ncc1Cl
[3]
  pIC50: 7.36

## CNC(=O)c1ccccc1Nc1nc(Nc2ccc(N3CCC(O)CC3)cc2OC)ncc1Cl
[3]
  pIC50: 6.99
